In ChEMBL document CHEMBL4330086, “Synthesis, in silico experiments and biological evaluation of 1,3,4-trisubstituted pyrazole derivatives as antimalarial agents” (Eur J Med Chem, 2019):

Experiments:
Plasmodium berghei [1] = test: Anti-plasmodial activity against Plasmodium berghei ANKA infected in mouse assessed as suppression in blood parasitemia level at 0.048 mmol/kg/day, po administered as single dose at 24 hrs time interval from day 1 to day 3 and measured 96 hrs post infection by Giemsa staining based microscopic method relative to control; format: functional
How it was run: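 Swiss albino mice, five per group, were infected i.v. on day 0 with 0.2 ml of 2 x 10^7 P. berghei ANKA parasitized erythrocytes. Oral dosing at 0.048 mmol/kg/day began 2 h later and repeated daily on days 1-3. The vehicle was 7% Tween and 3% ethanol in water. Giemsa smears were read on day 4 (5 fields of ~100 RBC). Suppression was taken against vehicle controls, and survival was tracked per mouse.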

Plasmodium berghei [2] = test: Anti-plasmodial activity against Plasmodium berghei ANKA infected in mouse assessed as mean survival time at 0.048 mmol/kg/day, po administered as single dose at 24 hrs time interval from day 1 to day 3 and measured 96 hrs post infection (reference value: 4.33 +/- 0.7 day); format: functional

Row | SMILES | Activity (Plasmodium berghei [1]) [%] | MST (Plasmodium berghei [2]) [days]
1 | COc1ccc(-c2nn(-c3ccccc3)cc2C(=O)N/N=C/c2cccs2)cc1 | 86.2 | 11.5
2 | COc1ccc(-c2nn(-c3ccccc3)cc2C(=O)NNC(=S)Nc2ccccc2)cc1 | 73.56 | 6.66
3 | C=CCN1C(=O)CS/C1=N/NC(=O)c1cn(-c2ccccc2)nc1-c1ccc(OC)cc1 | 79.31 | 11.33
4 | C=CCn1c(-c2ccccc2)cs/c1=N/NC(=O)c1cn(-c2ccccc2)nc1-c1ccc(OC)cc1 | 71.26 | 7.33
5 | COc1ccc(-c2nn(-c3ccccc3)cc2-c2n[nH]c(=S)n2-c2ccccc2)cc1 | 73.56 | 7.66
6 | C=CCn1c(-c2cn(-c3ccccc3)nc2-c2ccc(OC)cc2)n[nH]c1=S | 63.21 | 5.5
7 | COc1ccc(-c2nn(-c3ccccc3)cc2C(=O)N/N=C2/SCC(=O)N2c2ccccc2)cc1 | 82.75 | 12.83
8 | COc1ccc(-c2nn(-c3ccccc3)cc2C(=O)NNC(C)=O)cc1 | 63.21 | 6.66
9 | C=CCNC(=S)NNC(=O)c1cn(-c2ccccc2)nc1-c1ccc(OC)cc1 | 70.11 | 6.66
10 | COc1ccc(-c2nn(-c3ccccc3)cc2C(=O)NNC=O)cc1 | 70.11 | 6.66
